Source: PubChem (several laboratories)
A selection: hits, their analogues and other compounds. The true share with any hit is near 9.2%.
ERa SRC1 pot: enhances coactivator binding to human estrogen receptor alpha; 1.3% of 86,000 active; P03372; AID 639; coactivator binding (% of control), % at 25.6 µM; TR-FRET ERalpha-LBD/SRC-Cy5 coactivator binding, 2 h; 100 = basal binding, no effect; in the data active = activity above about 200%;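 also: binding measured in presence of low estradiol as agonist stimulus; 0% = peptide alone without receptor and 100% = receptor with peptide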
H69AR inhibit: blocks growth of human H69AR lung tumor cells; H69AR lung tumor viability, ATP luminescence, 72 h; active compounds read low; viability, % at 10 µM; 6% of 85,000 active;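 active = viability at or below 40%; inactive = viability above 40%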;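 also: multidrug resistant small cell line overexpressing MRP-1 efflux transporter; 100% = mean luminescence of untreated control wells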
ERb SRC1 inh: blocks coactivator binding to human estrogen receptor beta. Q92731. TR-FRET ER-beta LBD / SRC1-Cy5 peptide binding; receptor agonist-loaded with 1 µM estradiol. inhibition, % at 25.6 µM. 1.3% of 86,000 active. AID 633;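 active = compounds whose percent inhibition of the receptor-coactivator binding signal exceeds about 50% in the single-dose screen, limit read from the data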;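 also: 0% = receptor plus peptide wells without compound and 100% = peptide-only wells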
Target sequence (Q92731 whole entry, looked up, the tested form may be a part): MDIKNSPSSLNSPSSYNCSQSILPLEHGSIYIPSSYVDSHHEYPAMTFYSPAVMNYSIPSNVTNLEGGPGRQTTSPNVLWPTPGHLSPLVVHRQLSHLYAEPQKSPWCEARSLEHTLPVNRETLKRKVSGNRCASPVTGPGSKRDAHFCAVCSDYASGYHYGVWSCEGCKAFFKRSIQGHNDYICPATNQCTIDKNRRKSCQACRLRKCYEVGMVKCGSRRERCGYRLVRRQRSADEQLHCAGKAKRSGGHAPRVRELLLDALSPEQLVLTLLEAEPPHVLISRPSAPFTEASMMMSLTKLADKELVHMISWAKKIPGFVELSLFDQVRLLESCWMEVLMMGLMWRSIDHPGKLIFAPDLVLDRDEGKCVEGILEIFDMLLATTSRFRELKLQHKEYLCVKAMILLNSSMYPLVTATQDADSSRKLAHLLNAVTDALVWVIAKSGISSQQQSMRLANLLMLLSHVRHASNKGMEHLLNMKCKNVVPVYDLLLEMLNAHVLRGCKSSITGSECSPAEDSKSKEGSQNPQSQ
HUVEC prolif 384: blocks proliferation of human endothelial cells; 1.1% of 86,000 active; viability, % at 10 µM (by protocol); HUVEC proliferation, CellTiter-Glo luminescence, 72 h; active compounds read low;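 active = viability at or below 30%; inactive = viability above 30%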;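 also: 100% = median luminescence of DMSO-only cell control wells on each plate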
ERa coact inh: ER-alpha (human) coactivator binding inhibition; P03372; TR-FRET ER-alpha LBD / SRC-1 peptide, estradiol-bound; inhibition, % at 25.6 µM; 1.7% of 86,000 active; in the data active = inhibition above about 50%;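 also: 0% = receptor plus peptide control and 100% = peptide only without receptor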
Fibroblast inh: blocks proliferation of human lung fibroblasts; 1.1% of 85,000 active; viability, % at 10 µM; LL 47 human lung fibroblast viability, ATP luminescence; active compounds read low;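 active = viability at or below 50% in the single dose screen; inactive = viability above 50%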;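 also: compound exposure lasted 72 h before the ATP readout; 100% = median luminescence of untreated cell-only wells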
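Test system: LL 47 human lung fibroblasts / Incubation: 72 h compound exposure at 37 °C after overnight plating / Technique: luminescent ATP detection, CellTiter-Glo / Compound dosing: 0.1% DMSO in all compound wells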
An asterisk follows results filed as active; [ ] = another dose, or the depositor's remark.

Results for C1=C(CCNC2=NCCCCC2)CCCC1 ?
ERa SRC1 pot: 122; H69AR inhibit: 93; ERb SRC1 inh: -5; HUVEC prolif 384: 100; ERa coact inh: -8; Fibroblast inh: 99

How did O=C(C1c2ccccc2Oc2ccccc21)N1CCN(c2ccc(Cl)cc2)CC1 do in these assays?
ERa SRC1 pot: 91; H69AR inhibit: 39*; ERb SRC1 inh: 1; HUVEC prolif 384: 82; ERa coact inh: -1; Fibroblast inh: 87

How did CCC(=O)Nc1nc2c(OC)ccc(OC)c2s1 do in these assays?
ERa SRC1 pot: 94; H69AR inhibit: 107; ERb SRC1 inh: -13; HUVEC prolif 384: 77; ERa coact inh: -2; Fibroblast inh: 99

What do the screens show for `COc1cc(NC(=O)c2cccs2)c(C(=O)OCC(=O)NC(=O)NCc2ccccc2)cc1OC`?
ERa SRC1 pot: 344*; H69AR inhibit: 27*; ERb SRC1 inh: 1; HUVEC prolif 384: 74; ERa coact inh: 39; Fibroblast inh: 100

What do the screens show for `O=C(Oc1c(CN2CCOCC2)cc(Cl)c2cccnc12)c1ccc(F)cc1`?
ERa SRC1 pot: 101; H69AR inhibit: 88; ERb SRC1 inh: -6; HUVEC prolif 384: 77; ERa coact inh: -1; Fibroblast inh: 4.5*

What do the screens show for `O=C(CS(=O)(=O)Cc1ccccc1)Nc1nc2c(s1)CCCC2`?
ERa SRC1 pot: 85; H69AR inhibit: 88; ERb SRC1 inh: 8; HUVEC prolif 384: 92; ERa coact inh: 11; Fibroblast inh: 100

Results for O=C(O)c1cc(-c2ccco2)nc2ccccc12 ?
ERa SRC1 pot: 38; H69AR inhibit: 91; ERb SRC1 inh: 82*[fluorescence artefact?]; HUVEC prolif 384: 100; ERa coact inh: 74*; Fibroblast inh: 105

Results for COc1nc(OC)nc(N2CCC(C(=O)NCC3CCCCC3)CC2)n1 ?
ERa SRC1 pot: 113; H69AR inhibit: 31*; ERb SRC1 inh: -2; HUVEC prolif 384: 105; ERa coact inh: -4; Fibroblast inh: 98

What do the screens show for `Cc1ccc(C(=O)Nc2ncnc3sc4c(c23)CCCCC4)cc1`?
ERa SRC1 pot: 108; H69AR inhibit: 31*; ERb SRC1 inh: 27; HUVEC prolif 384: 78; ERa coact inh: 5; Fibroblast inh: 84

Results for Nn1c(-c2cccs2)nc2sc3c(c2c1=O)CCCC3 ?
ERa SRC1 pot: 95; H69AR inhibit: 31*; ERb SRC1 inh: 0; HUVEC prolif 384: 69; ERa coact inh: -3; Fibroblast inh: 84

How did COc1ccc(C(=O)c2ccc(N(C)C)cc2)c2ccccc12 do in these assays?
ERa SRC1 pot: 80; H69AR inhibit: 27*; ERb SRC1 inh: 4; HUVEC prolif 384: 40; ERa coact inh: 8; Fibroblast inh: 59

Results for CC(=O)Cc1nsc(NC(=O)c2ccc(-c3ccc(Cl)cc3Cl)o2)n1 ?
ERa SRC1 pot: 98; H69AR inhibit: 43; ERb SRC1 inh: -2; HUVEC prolif 384: 70; ERa coact inh: 3; Fibroblast inh: 99

What do the screens show for `CC(C(=O)N(C1CC1)C1(C(=O)Nc2ccccc2)CCCC1)N1C(=O)c2ccccc2C1=O` (configuration not stated)?
ERa SRC1 pot: 87; H69AR inhibit: 95; ERb SRC1 inh: -11; HUVEC prolif 384: 108; ERa coact inh: -1; Fibroblast inh: 98

How did O=C(Nc1nccs1)c1ccc2nccnc2c1 do in these assays?
ERa SRC1 pot: 43; H69AR inhibit: 96; ERb SRC1 inh: 60*; HUVEC prolif 384: 87; ERa coact inh: 40; Fibroblast inh: 104

What do the screens show for `Cc1cccc(-n2ncc3c(NCCc4ccc(S(N)(=O)=O)cc4)ncnc32)c1`?
ERa SRC1 pot: 95; H69AR inhibit: 94; ERb SRC1 inh: 6; HUVEC prolif 384: 74; ERa coact inh: -6; Fibroblast inh: 100

What do the screens show for `C=CCc1cccc2cc(C(=O)NCc3cccnc3)c(=O)oc12`?
ERa SRC1 pot: 65; H69AR inhibit: 70; ERb SRC1 inh: 44; HUVEC prolif 384: 92; ERa coact inh: 81*[fluorescence artefact?]; Fibroblast inh: 99

How did Cc1ccc(NN2C(=O)C=C(c3ccc(Cl)cc3)C2=O)cc1 do in these assays?
ERa SRC1 pot: 100; H69AR inhibit: 2.3*; ERb SRC1 inh: 4; HUVEC prolif 384: 53; ERa coact inh: -3; Fibroblast inh: 87

How did CCc1cccc2c(C(=O)Cn3nnc(-c4ccc(OC)c(OC)c4)n3)c[nH]c12 do in these assays?
ERa SRC1 pot: 103; H69AR inhibit: 39*; ERb SRC1 inh: 27; HUVEC prolif 384: 80; ERa coact inh: 62*; Fibroblast inh: 93

Results for Oc1ccc(-c2cn3c(n2)SCC3)cc1O ?
ERa SRC1 pot: 20; H69AR inhibit: 44; ERb SRC1 inh: 94*[fluorescence artefact?]; HUVEC prolif 384: 58; ERa coact inh: 75*[fluorescence artefact?]; Fibroblast inh: 83

Results for COC(=O)c1c(-c2ccncc2)csc1NC(=O)c1ccoc1C ?
ERa SRC1 pot: 321*; H69AR inhibit: 77; ERb SRC1 inh: 3; HUVEC prolif 384: 57; ERa coact inh: 8; Fibroblast inh: 96

Results for Cc1ccc(OCc2nnc(SCC(=O)Nc3sc(C)c(C)c3C#N)n2C)cc1 ?
ERa SRC1 pot: 250*; H69AR inhibit: 62; ERb SRC1 inh: 10; HUVEC prolif 384: 78; ERa coact inh: 15; Fibroblast inh: 102

Results for O=C(CCC(=O)Nc1nnc(C2CCCCC2)s1)NCC1CCCO1 (configuration not stated) ?
ERa SRC1 pot: 203*[fluorescence artefact?]; H69AR inhibit: 95; ERb SRC1 inh: 61*; HUVEC prolif 384: 93; ERa coact inh: 63*; Fibroblast inh: 91

What do the screens show for `O=C(COC(=O)Cc1ccc(S(=O)(=O)N2CCCCC2)s1)Nc1ccc2c(c1)OCO2`?
ERa SRC1 pot: 93; H69AR inhibit: 25*; ERb SRC1 inh: 13; HUVEC prolif 384: 92; ERa coact inh: 27; Fibroblast inh: 103

What do the screens show for `COc1cccc(NC(=O)c2ccc(CN3CCOCC3)cc2)c1`?
ERa SRC1 pot: 94; H69AR inhibit: 87; ERb SRC1 inh: -3; HUVEC prolif 384: 99; ERa coact inh: -3; Fibroblast inh: 101

Results for COC(=O)C(Cc1ccccc1)NC(=O)CSc1nc(N)cc(=O)[nH]1 (configuration not stated) ?
ERa SRC1 pot: 99; H69AR inhibit: 82; ERb SRC1 inh: 4; HUVEC prolif 384: 96; ERa coact inh: 2; Fibroblast inh: 99

How did Cn1c(=O)oc2cc(S(=O)(=O)N3CCN(c4cccc(Cl)c4)CC3)ccc21 do in these assays?
ERa SRC1 pot: 109; H69AR inhibit: 24*; ERb SRC1 inh: -3; HUVEC prolif 384: 63; ERa coact inh: 0; Fibroblast inh: 82
